ChEMBL document CHEMBL2034874, “5-acetyl-2-arylbenzimidazoles as antiviral agents. Part 4” (Eur J Med Chem, 2012)

Key:
[1] = system: Coxsackievirus B5; assay: Antiviral activity against Coxsackie virus type B5 Ohio-1 ATCC VR-29 infected in african green monkey Vero-76 cells assessed as reduction in viral plaque after 3 days by crystal violet staining; assay type: functional, organism-based; conditions: Enterovirus B, Ohio-1 ATCC VR-29, Vero 76, 72 h
Outline: (§1)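 Vero-76 monolayers (2×10^5 cells/well) infected for 2 h at 50–100 PFU/well. Unadsorbed virus removed. D-MEM with 1% inactivated FBS, 0.75% methylcellulose and serial compound dilutions added. Incubation at 37 °C for 3 days (CVB-5, HSV-1) or 5 days (RSV). Fixed and stained with 50% ethanol/0.8% crystal violet, then plaques counted. EC50 by linear regression versus untreated controls.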

[2] = system: Vesicular stomatitis Indiana virus; assay: Antiviral activity against Vesicular stomatitis virus indiana ATCC VR-1540 infected in african green monkey Vero-76 cells assessed as reduction in viral plaque after 2 days by crystal violet staining; assay type: functional, organism-based; conditions: ATCC VR-1540, Vero 76, 48 h
[3] = system: Vaccinia virus; assay: Antiviral activity against Vaccinia virus Elstree-Lister ATCC VR-1549 infected in african green monkey Vero-76 cells assessed as reduction in viral plaque after 3 days by crystal violet staining; assay type: functional, organism-based; conditions: Orthopoxvirus vaccinia, Elstree-Lister ATCC VR-1549, Vero 76, 72 h
[4] = Antiviral activity against Human respiratory syncytial virus A2 ATCC VR-1540 infected in african green monkey Vero-76 cells assessed as reduction in viral plaque after 5 days by crystal violet staining; assay type: functional, cell-based; conditions: ATCC VR-1540, Vero 76, 120 h; outline: as §1
[5] = system: Yellow fever virus; assay: Antiviral activity against Yellow fever virus 17D infected in BHK21 cells assessed as inhibition of virus-induced cytopathogenicity after 3 to 4 days by MTT assay; assay type: functional, cell-based; conditions: BHK-21
[6] = Cytotoxicity against african green monkey Vero 76 cells after 48 to 96 hrs by MTT assay; assay type: cell-based; conditions: chlorocebus sabaeus
[7] = system: Human alphaherpesvirus 1; assay: Antiviral activity against Herpes simplex virus type 1 KOS ATCC VR-1493 infected in african green monkey Vero-76 cells assessed as reduction in viral plaque after 3 days by crystal violet staining; assay type: functional, organism-based; conditions: Human alphaherpesvirus 1, KOS ATCC VR1493, Vero 76, 72 h; outline: as §1
[8] = Cytotoxicity against BHK21 cells by MTT assay; assay type: cell-based, Mesocricetus auratus; conditions: hamster, BHK-21 cells
Outline: (§2)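 Mock-infected MDBK (6×10^5 cells/mL, MEM-E with 10% horse serum) or BHK (1×10^6 cells/mL, MEM-E with 10% FBS) cells incubated with serial compound dilutions at 37 °C and 5% CO2. Viability measured by MTT after 48–96 h. CC50 by linear regression against untreated controls.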

[9] = Cytotoxicity against MDBK cells after 48 to 96 hrs by MTT assay; assay type: cell-based, Bos taurus; conditions: cattle; outline: as §2
[10] = Antiviral activity against BVDV1 NADL ATCC VR-534 infected in MDBK cells assessed as inhibition of virus-induced cytopathogenicity after 3 to 4 days by MTT assay; assay type: functional, cell-based, Bovine viral diarrhea virus 1-NADL; conditions: Bovine viral diarrhea virus isolates and strains, ATCC VR-534, MDBK
Outline: (§3)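 BHK (5×10^4/well) or MDBK (3×10^4/well) cells grown to confluent monolayers overnight, infected at m.o.i. 0.01 in maintenance MEM-Earl with 0.5% inactivated FBS. Serially diluted compounds added after 1 h. Viability read by MTT after 3–4 days at 37 °C. Values are expressed as % of untreated controls, and EC50 is derived by linear regression. Duplicate samples.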

[11] = system: Mammalian orthoreovirus 1; assay: Antiviral activity against Reovirus 1 3651 ATCC VR-214 infected in BHK21 cells assessed as inhibition of virus-induced cytopathogenicity after 3 to 4 days by MTT assay; assay type: functional, organism-based; conditions: Mammalian orthoreovirus 1, 3651 ATCC VR-214, BHK-21; outline: as §3
[12] = system: Poliovirus 1; assay: Antiviral activity against Polio virus type 1 strain sabin ATCC VR-1562 infected in african green monkey Vero-76 cells assessed as reduction in viral plaque after 2 days by crystal violet staining; assay type: functional, cell-based, Human poliovirus 1 strain Sabin; conditions: Enterovirus C, ATCC VR-1562, Vero 76, 48 h

SMILES | EC50 [1] | EC50 [2] | EC50 [3] | EC50 [4] | EC50 [5] | CC50 [6] | EC50 [7] | CC50 [8] | CC50 [9] | EC50 [10] | EC50 [11] | EC50 [12]
C/C(=N\NC(N)=O)c1ccc2[nH]c(-c3ccccc3)nc2c1 | > 100 µM | > 100 µM | > 100 µM | > 100 µM | > 100 µM | > 100 µM | > 100 µM | > 100 µM | > 100 µM | 50 µM | > 100 µM | > 100 µM
C/C(=N\NC(N)=O)c1ccc2[nH]c(-c3ccoc3)nc2c1 | > 100 µM | > 100 µM | > 100 µM | > 100 µM | > 100 µM | > 100 µM | > 100 µM | > 100 µM | > 100 µM | 60 µM | > 100 µM | > 100 µM
C/C(=N\O)c1ccc2[nH]c(-c3ccc(C(F)(F)F)cc3)nc2c1 | – | – | – | – | – | – | – | – | 55 µM | > 55 µM | – | –
COc1ccc(-c2nc3cc(/C(C)=N/O)ccc3[nH]2)cc1 | > 100 µM | – | > 100 µM | – | > 44 µM | > 100 µM | – | 44 µM | 44 µM | > 44 µM | > 100 µM | > 100 µM
CC(=O)c1ccc2[nH]c(-c3ccc(Cl)cc3)nc2c1 | > 100 µM | > 100 µM | > 100 µM | > 100 µM | > 100 µM | > 100 µM | > 100 µM | > 100 µM | > 100 µM | > 100 µM | > 100 µM | > 100 µM
O=c1cnn([C@@H]2O[C@H](CO)[C@@H](O)[C@H]2O)c(=O)[nH]1 [6-AZAURIDINE] | – | – | – | 1.2 µM | – | ≥ 12.5 µM | – | – | – | – | – | –
Clc1ccc2c(c1)nc(Cn1nc3ccccc3n1)n2C[C@H]1CCCN2CCCCC12 (stereo not given in full) | – | – | – | 0.03 µM | – | – | – | – | – | – | – | –
C#C[C@@]1(O)[C@H](O)[C@@H](CO)O[C@H]1n1ccc(N)nc1=O [2'-ETHYNYL-D-CYTIDINE] | 27 µM | – | – | – | – | > 100 µM | – | – | – | – | – | 23 µM
C[C@@]1(O)[C@H](O)[C@@H](CO)O[C@H]1n1cnc2c(=O)[nH]c(N)nc21 [2'-B-METHYL-GUANOSINE] | – | – | – | – | – | – | – | > 10 µM | > 10 µM | 1.1 µM | – | –
CC(=O)c1ccc2[nH]c(-c3ccc(C(F)(F)F)cc3)nc2c1 | > 100 µM | > 100 µM | > 100 µM | > 100 µM | > 100 µM | > 100 µM | > 100 µM | > 100 µM | > 100 µM | 15 µM | > 100 µM | > 100 µM
C/C(=N\NC(N)=O)c1ccc2c(c1)nc(-c1ccoc1)n2C1CCCCC1 | – | – | – | – | – | – | – | – | > 100 µM | 100 µM | – | –
C[C@@]1(O)[C@H](O)[C@@H](CO)O[C@H]1n1ccc(N)nc1=O | – | – | – | – | – | – | – | > 100 µM | – | – | 16 µM | –
C/C(=N\O)c1ccc2[nH]c(-c3ccccc3)nc2c1 | > 100 µM | > 100 µM | > 100 µM | > 100 µM | > 100 µM | > 100 µM | > 100 µM | > 100 µM | > 100 µM | > 100 µM | > 100 µM | > 100 µM
Nc1ccc(-c2nc3cc(Cl)ccc3[nH]2)c2ccccc12 | – | – | – | – | 27 µM | – | – | – | – | – | – | –
COc1c(C)c2c(c(O)c1C/C=C(\C)CCC(=O)O)C(=O)OC2 [MYCOPHENOLIC ACID] | – | – | 1.5 µM | – | – | ≥ 12.5 µM | – | – | – | – | – | –
CC(=O)Nc1ccc(/C=C/c2nc3cc(C(F)(F)F)ccc3[nH]2)cc1 | – | – | – | 1 µM | – | – | – | – | – | – | – | –
C/C(=N\NC(N)=O)c1ccc2[nH]c(-c3ccc(Cl)cc3)nc2c1 | > 100 µM | > 100 µM | > 100 µM | > 100 µM | > 100 µM | > 100 µM | > 100 µM | > 100 µM | > 100 µM | > 100 µM | > 100 µM | > 100 µM
